Source: PubChem
Runt-CBFb FRET – inhibitors of RUNX1 Runt–CBFb binding, primary screen, biochemical, FRET, Cerulean-Runt, Venus-CBFb, uHTS; Runt-related transcription factor 1 (Homo sapiens) + Core-binding factor subunit beta …; Cerulean-Runt/Venus-CBFb FRET ratio 530/480, 1 h; inhibition, % at 20 µM; 220,000 tested, 0.46% active; AID 1496, 2009;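 active means inhibition over about 50% at 20 µM in the single-dose screen, limit read from the data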
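Assay system: Cerulean-Runt domain fusion protein, energy donor; Signal: fluorescence energy transfer, 422 nm excitation, 530/480 nm emission; Timing: 1 h compound exposure, room temperature; Control set: unlabeled CBFb; Medium: Tris buffer pH 7.5 with salts and BSA; Compound: single test concentration of 20 µM, 1% DMSO final; Probe or stimulus: Venus-CBFb 100 nM.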
RanGTP-Impb inh – inhibitors of RanGTP-importin-beta interaction, primary screen, biochemical, FRET, CFP-Ran, YFP-importin-beta, homogeneous; Ran GTPase (GTP-bound) - importin-beta complex; 300,000 tested, 1.1% active; inhibition, % (no concentration beside the values); AID 2216, 2009; cell-free CFP-Ran/YFP-importin-beta FRET ratio;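 active means more than half of the replicate wells show a fall in the fluorescence ratio signal beyond about 16%, limit read from the data, passing the limit was not always enough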
Runt-SMMHC FRET – inhibitors of RUNX1 Runt–CBFb-SMMHC binding, primary screen, biochemical, FRET, Cerulean-Runt, Venus-CBFb-SMMHC, uHTS. 220,000 tested, 0.74% active. inhibition, % at 20 µM. Cerulean-Runt/Venus-CBFb-SMMHC FRET ratio 530/480, 1 h;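 active means mean inhibition across duplicate retests at 20 µM reaching about 50%, limit read from the data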;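 further: inhibitors lower the FRET ratio by blocking Runt binding to CBFb-SMMHC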
proKLK7 act – proKLK7 zymogen activators, primary screen, biochemical, fluorescence intensity; Kallikrein-7 (Homo sapiens), P49862; purified proKLK7, EDANS-DABCYL substrate fluorescence; 100% is mature enzyme control, 0% vehicle; activation, % at 7 µM; 370,000 tested, 0.9% active;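 active means activation above the mean of all tested compounds plus 3 SD, computed per campaign excluding outliers beyond control limits, cut at about 13% in these data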
Wee1 stabilizer – Wee1 degradation inhibitors, primary screen, cell-based, HeLa, Wee1K328M-luciferase, luminescence. 220,000 tested, 1.2% active. reporter increase, % at 5 µM. HeLa Luc-Wee1K328M stability; 100% = proteasome inhibitor MG132 effect;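 active means activation above the mean of all tested compounds plus 3 SD, set per screening run, cut at about 8.8% in these data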;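 further: cells exposed to compound for 20 h before luminescence read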
Target sequence (P30291 whole entry K328M): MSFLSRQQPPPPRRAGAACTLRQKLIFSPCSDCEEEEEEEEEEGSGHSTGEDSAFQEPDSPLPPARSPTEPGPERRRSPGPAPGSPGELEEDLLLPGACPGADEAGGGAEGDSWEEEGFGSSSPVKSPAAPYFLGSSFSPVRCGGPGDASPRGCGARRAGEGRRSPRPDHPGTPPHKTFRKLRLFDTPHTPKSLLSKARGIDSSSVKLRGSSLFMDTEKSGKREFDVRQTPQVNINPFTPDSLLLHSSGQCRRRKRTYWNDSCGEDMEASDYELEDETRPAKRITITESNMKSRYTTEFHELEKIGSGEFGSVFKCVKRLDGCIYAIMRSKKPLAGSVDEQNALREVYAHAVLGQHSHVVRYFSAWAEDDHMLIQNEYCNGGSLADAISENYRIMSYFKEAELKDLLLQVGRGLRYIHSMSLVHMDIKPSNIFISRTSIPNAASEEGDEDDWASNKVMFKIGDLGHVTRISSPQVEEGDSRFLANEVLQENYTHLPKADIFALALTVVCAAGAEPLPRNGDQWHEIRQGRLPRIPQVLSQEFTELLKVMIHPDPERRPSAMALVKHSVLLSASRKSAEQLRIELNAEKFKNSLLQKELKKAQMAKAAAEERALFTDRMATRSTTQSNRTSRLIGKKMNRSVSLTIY
AI-2 QS mod – Vibrio harveyi AI-2 quorum sensing modulators, primary screen, JMH597 strain, luminescence/OD600 ratio. Vibrio harveyi JMH597 AI-2 luminescence/OD600 ratio, 9 h; stronger effect = lower value; strain lacks LuxN and CqsS sensors; 0 = neutral-control median. AID 2094, 2009. activity change, % at 7.5 µM. 300,000 tested, 0.4% active; in the data active means activity change below about -75%, passing the limit was not always enough;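 further: luminescence divided by OD600 gain over 9 h not by final OD600 alone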
YIC counter – YIC intramolecular FRET probe signal interference, dose response, counter-screen for RanGTP-importin-beta inhibitor project, biochemical, fluorescence FRET | shares compounds with RanGTP-Impb inh | Purified YIC probe, intramolecular FRET ratio YFP/CFP | IC50, µM | 1,000 tested, 40% active | AID 435026, 2010;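 active means fitted half-maximal inhibitory concentration no more than tenfold above the top dose tested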
Large screens that a line does not name were inactive (follow-up assays come after a bar, where shown). The list is not random: actives were taken first. Their share in the collection is about 2.9%.

CC1CN(CC(=O)NCc2ccc(Cl)cc2)CC(C)O1 (configuration not stated)	none (no result: Runt-CBFb FRET, Runt-SMMHC FRET, Wee1 stabilizer)
c1ccc(CSC2=NCCCN2)cc1	none
O=C(O)c1cccc(CSc2nnc(COc3ccccc3)o2)c1	none
OC(COc1ccc(CNCCc2ccccc2F)cc1)CN1CCCCC1 (configuration not stated)	none
COc1ccc(-n2c(N)c(C(=O)NCc3ccco3)c3nc4ccccc4nc32)cc1OC	RanGTP-Impb inh 17 | YIC counter 33
CC(=O)c1c(C)[nH]c(C(=O)OCC(=O)c2ccc(C)s2)c1C	none (no result: Runt-CBFb FRET, RanGTP-Impb inh, Runt-SMMHC FRET, Wee1 stabilizer, AI-2 QS mod)
COc1ccccc1C1C(C(N)=O)=C(C)Nc2ncnn21 (configuration not stated)	RanGTP-Impb inh 23 | YIC counter inactive
CCN(CC)S(=O)(=O)c1ccc(NC(=O)c2cccc3c2C(=O)N(CCOC)C3)cc1	RanGTP-Impb inh 18.5 | YIC counter inactive
N#C/C(=C\c1ccc(O)c(Br)c1)C(=O)NCc1ccccc1	Runt-CBFb FRET 104, RanGTP-Impb inh 43, Runt-SMMHC FRET 134 | YIC counter 20
NC(=O)c1ccsc1NC(=O)c1ccc(N2CCCC2=O)cc1	none
CCc1ccc(C2C(C#N)=C(N)SC(N)=C2C#N)cc1	RanGTP-Impb inh 38.7 | YIC counter inactive
CC(C)(C)NC(=O)C(c1ccco1)N(Cc1ccc2c(c1)OCO2)C(=O)c1snc(C(N)=O)c1N (configuration not stated)	RanGTP-Impb inh inconclusive (no result: Runt-CBFb FRET, Runt-SMMHC FRET, Wee1 stabilizer)
COc1ccc(CCn2c(=N)c(C(=O)NC3CCCCC3)cc3c(=O)n4ccccc4nc32)cc1	RanGTP-Impb inh 19.2 (no result: Runt-CBFb FRET, Runt-SMMHC FRET, Wee1 stabilizer) | YIC counter inactive
Cc1cnc(C(=O)Nc2ccc(S(=O)(=O)N(C(C)C)C(C)C)cc2)cn1	RanGTP-Impb inh 20 (no result: Runt-CBFb FRET, Runt-SMMHC FRET, Wee1 stabilizer) | YIC counter inactive
Cc1cccc(NC(=O)c2cc(S(=O)(=O)N(C)c3ccc(F)cc3)ccc2Cl)n1	RanGTP-Impb inh 20 (no result: Runt-CBFb FRET, Runt-SMMHC FRET, Wee1 stabilizer) | YIC counter inactive
Cc1ccc(S(=O)(=O)Nc2nc3ccccc3nc2NCc2ccco2)cc1	RanGTP-Impb inh 20.5 | YIC counter 12.9
CCOc1ccc(CCNC(=O)CCC(=O)N2CCOc3ccccc32)cc1OCC	none (no result: Runt-CBFb FRET, Runt-SMMHC FRET, Wee1 stabilizer)
CCCCNc1nc(-c2ccccc2)c(C(=O)OCC)cc1C#N	none
COc1ccc(C(CNC(=O)c2cc(F)c(F)c(F)c2F)N2CCOCC2)cc1 (configuration not stated)	RanGTP-Impb inh 18.9 | YIC counter inactive
Cc1ccc(Cl)cc1N1C(=O)CC(Sc2ncccn2)C1=O (configuration not stated)	RanGTP-Impb inh 16 (no result: Runt-CBFb FRET, Runt-SMMHC FRET, Wee1 stabilizer) | YIC counter inactive
COc1cc([C@@H]2[C@H]3CN(C)CC=C3C(C#N)=C(N)C2(C#N)C#N)cc2c1OCO2	RanGTP-Impb inh 24, Runt-SMMHC FRET 62 | YIC counter 5.7
N#Cc1c(N)n(CCNC(=O)c2ccc(Cl)cc2)c2nc3ccccc3nc12	Runt-CBFb FRET 94, RanGTP-Impb inh 28 | YIC counter 2
Cn1c(=O)[nH]c2c(nc(-c3ccc(Cl)cc3)n2C)c1=O	RanGTP-Impb inh 18.2 (no result: Runt-CBFb FRET, Runt-SMMHC FRET, Wee1 stabilizer) | YIC counter 31.9
O=c1cc(CN2CCN(Cc3ccccc3)CC2)c2ccc(O)c(O)c2o1	none (no result: Runt-CBFb FRET, Runt-SMMHC FRET, Wee1 stabilizer)
COC(=O)[C@@]12C[C@@H](CC(=O)N3CCN(C(=O)c4ccco4)CC3)C(=O)N(CCc3ccc(OC)c(OC)c3)C1=CCC(C)(C)C2	none (no result: Runt-CBFb FRET, RanGTP-Impb inh, Runt-SMMHC FRET, Wee1 stabilizer, AI-2 QS mod)
